For assay [1], the system named is Trichophyton mentagrophytes. Kind of assay: Antimicrobial activity against Trichophyton mentagrophytes by broth micro-dilution method. The format is functional, organism-based.
For the next assay, the system named is Staphylococcus aureus. Kind of assay: Antimicrobial activity against Staphylococcus aureus by broth micro-dilution method. The class given is functional.
The test system of another assay is Cryptococcus neoformans. Kind of assay: Antimicrobial activity against Cryptococcus neoformans by broth micro-dilution method. The class given is functional, organism-based.
For another assay, the system named is Candida albicans. As to the kind of experiment: Antimicrobial activity against Candida albicans by broth micro-dilution method. The class given is functional, organism-based.
For a further assay, the system named is L1210. Kind of assay: Cytotoxicity against mouse L1210 cells incubated for 48 hrs at 37 degC. The class given is functional, cell-based. The conditions noted are these: L1210, 48 h. Summed up:
(§1)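 Human epidermoid carcinoma KB and murine leukemia L1210 cells were cultured with test compounds at various concentrations, dissolved in 1% DMSO, in 100 μL medium at 37 °C for 48 h. IC50 was taken from a plot of log concentration against growth rate of treated cells. Paclitaxel was the positive control.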

The test system of the next assay is Bacillus subtilis. As to the kind of experiment: Antimicrobial activity against Bacillus subtilis by broth micro-dilution method. The format is functional.
The test system of a further assay is Micrococcus luteus. As to the kind of experiment: Antimicrobial activity against Micrococcus luteus by broth micro-dilution method. The class given is functional.
The test system of a further assay is KB. Kind of assay: Cytotoxicity against human KB cells incubated for 48 hrs at 37 degC. The format is functional, cell-based. Summed up: as §1
The test system of a further assay is Escherichia coli. Kind of assay: Antimicrobial activity against Escherichia coli by broth micro-dilution method. The format is functional.
A further assay deals with Aspergillus niger. Kind of assay: Antimicrobial activity against Aspergillus niger by broth micro-dilution method. The format is functional, organism-based.

Consider `CC(C)C(=O)C1=C2O[C@H](C(C)(C)O)C[C@]2(C)C(=O)[C@]2(C[C@H]3[C@@H](CC[C@@]3(C)O)[C@](C)(O)C2)C1=O` (relative stereo), for which the IC50 in assay [1] is more than 32 µg/mL; with Cryptococcus neoformans, more than 32 µg/mL; with Candida albicans it was more than 32 µg/mL; in the assay with L1210, more than 10 µg/mL; in the assay on KB, more than 10 µg/mL; in the assay with Aspergillus niger, more than 32 µg/mL. In addition, the minimum inhibitory concentration (MIC) with Staphylococcus aureus, in the assay on Bacillus subtilis, against Micrococcus luteus and against Escherichia coli was more than 32 µg/mL each time.
For `CC(C)=CC[C@]1(C)C(=O)[C@@]2(C[C@H]3[C@@H](CC[C@@]3(C)O)[C@](C)(O)C2)C(=O)C(C(=O)C(C)C)=C1O` (relative stereo), the IC50 in assay [1] was more than 32 µg/mL; in the assay on Cryptococcus neoformans it was more than 32 µg/mL; with Candida albicans it was more than 32 µg/mL; in the assay with L1210, more than 10 µg/mL; in the assay on KB, more than 10 µg/mL; in the assay with Aspergillus niger, more than 32 µg/mL. Further, the MIC with Staphylococcus aureus, in the assay with Bacillus subtilis, against Micrococcus luteus and against Escherichia coli was more than 32 µg/mL each time.
As for `CCC(C)C(=O)C1=C(O)[C@@](C)(CC=C(C)C)C(=O)[C@@]2(C[C@H]3[C@@H](CC[C@@]3(C)O)[C@](C)(O)C2)C1=O` (relative stereo), the concentration for half-maximal inhibition (IC50) in [1] was more than 32 µg/mL; in the assay on Cryptococcus neoformans, more than 32 µg/mL; in the assay on Candida albicans it was more than 32 µg/mL; in the assay on L1210, more than 10 µg/mL; with KB it was more than 10 µg/mL; with Aspergillus niger, more than 32 µg/mL. Besides, the minimum inhibitory concentration (MIC) in the assay with Staphylococcus aureus, in the assay with Bacillus subtilis, in the assay on Micrococcus luteus and in the assay with Escherichia coli was more than 32 µg/mL throughout.
Take `CCC(C)C(=O)C1=C2O[C@H](C(C)(C)O)C[C@]2(C)C(=O)[C@]2(C[C@H]3[C@@H](CC[C@@]3(C)O)[C@](C)(O)C2)C1=O` (some centres not stated) [CHIPERICUMIN B]: the IC50 in assay [1] was more than 32 µg/mL; in the assay with Cryptococcus neoformans it was more than 32 µg/mL; with Candida albicans it was more than 32 µg/mL; in the assay on L1210, more than 10 µg/mL; in the assay on KB, more than 10 µg/mL; with Aspergillus niger, more than 32 µg/mL. For the same compound, the minimum inhibitory concentration (MIC) in the assay with Staphylococcus aureus, in the assay on Bacillus subtilis, in the assay on Micrococcus luteus and against Escherichia coli was more than 32 µg/mL in each case.
In the case of `CC(=O)O[C@H]1C(=O)[C@@]2(C)[C@H]([C@H](OC(=O)c3ccccc3)[C@]3(O)C[C@H](OC(=O)[C@H](O)[C@@H](NC(=O)c4ccccc4)c4ccccc4)C(C)=C1C3(C)C)[C@]1(OC(C)=O)CO[C@@H]1C[C@@H]2O` [PACLITAXEL], the IC50 in the assay with L1210 amounted to 120 nM; in the assay on KB, 4.5 nM.
